According to ChEMBL document CHEMBL1153829, “Exploiting chemical libraries, structure, and genomics in the search for kinase inhibitors” (Science, 1998):
Active and inactive are the calls of the source. No cut-off for these calls is given here.

Key:
Assay type in all cases: functional, organism-based
Saccharomyces cerevisiae [1] = assay: Increase in PHO81 mRNA level in delta snq2, delta pdr5 and delta erg6 knock out yeast YRP1 at 25 µM after 2 hrs by high-density oligonucleotide array; settings: 25 M
Procedure, shortened: (§1)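 Drug-sensitized S. cerevisiae cultures grown to late logarithmic phase, then exposed to 25 μM inhibitor for 2 h. Polyadenylated mRNA isolated, converted to biotin-labeled cRNA and hybridized to a set of four high-density arrays carrying more than 260,000 25-nucleotide oligomers. Transcripts scored as changed when they shifted more than twofold in triplicate hybridizations for each of two independent experiments.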

Saccharomyces cerevisiae [2] = assay: Increase in PCL5 mRNA level in delta snq2, delta pdr5 and delta erg6 knock out yeast YRP1 at 25 µM after 2 hrs by high-density oligonucleotide array; procedure, shortened: as §1
Saccharomyces cerevisiae [3] = assay: Increase in PHO84 mRNA level in delta snq2, delta pdr5 and delta erg6 knock out yeast YRP1 at 25 µM after 2 hrs by high-density oligonucleotide array; procedure, shortened: as §1
Saccharomyces cerevisiae [4] = assay: Increase in PHO8 mRNA level in delta snq2, delta pdr5 and delta erg6 knock out yeast YRP1 at 25 µM after 2 hrs by high-density oligonucleotide array; procedure, shortened: as §1
Saccharomyces cerevisiae [5] = assay: Induction of ALD4 gene expression in delta snq2, delta pdr5 and delta erg6 knock out yeast YRP1 at 25 µM after 2 hrs by high-density oligonucleotide array; settings: 25 M; procedure, shortened: as §1
Saccharomyces cerevisiae [6] = assay: Upregulation of YPT53 gene expression in delta snq2, delta pdr5 and delta erg6 knock out yeast YRP1 at 25 µM after 2 hrs by high-density oligonucleotide array; settings: 25 M
Procedure, shortened: (§2)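 Drug-sensitized yeast strain grown to late logarithmic phase, then exposed to 25 μM inhibitor for 2 h. Polyadenylated mRNA was isolated and converted to biotin-labeled cRNA, which was hybridized to a set of four arrays carrying over 260,000 25-nucleotide oligomers. Transcripts changing more than twofold were scored, from triplicate hybridizations in each of two independent experiments.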

Saccharomyces cerevisiae [7] = assay: Effect on YBR147w gene expression in delta snq2, delta pdr5 and delta erg6 knock out yeast YRP1 bearing cdc28-4 mutant allele assessed as change in mRNA level at 25 µM after 2 hrs by high-density oligonucleotide array
Saccharomyces cerevisiae [8] = assay: Effect on YOL155C gene expression in delta snq2, delta pdr5 and delta erg6 knock out yeast YRP1 bearing cdc28-4 mutant allele assessed as change in mRNA level at 25 µM after 2 hrs by high-density oligonucleotide array
Saccharomyces cerevisiae [9] = assay: Induction of HAP4 gene expression in delta snq2, delta pdr5 and delta erg6 knock out yeast YRP1 bearing cdc28-4 mutant allele at 25 µM after 2 hrs by high-density oligonucleotide array; settings: 25 M
Procedure, shortened: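 cdc28-4 temperature-sensitive strain and its isogenic wild type were profiled at the permissive temperature of 25°C. Polyadenylated mRNA was converted to biotin-labeled cRNA and hybridized to high-density oligonucleotide arrays. Transcripts changing more than twofold were scored, from triplicate hybridizations of RNA from a single experiment.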

Saccharomyces cerevisiae [10] = assay: Effect on ACH1 gene expression in delta snq2, delta pdr5 and delta erg6 knock out yeast YRP1 bearing cdc28-4 mutant allele assessed as change in mRNA level at 25 µM after 2 hrs by high-density oligonucleotide array; settings: 25 M
Saccharomyces cerevisiae [11] = assay: Effect on CYC3 gene expression in delta snq2, delta pdr5 and delta erg6 knock out yeast YRP1 bearing cdc28-4 mutant allele assessed as change in mRNA level at 25 µM after 2 hrs by high-density oligonucleotide array; settings: 25 M
Saccharomyces cerevisiae [12] = assay: Effect on YGL121C gene expression in delta snq2, delta pdr5 and delta erg6 knock out yeast YRP1 bearing cdc28-4 mutant allele assessed as change in mRNA level at 25 µM after 2 hrs by high-density oligonucleotide array; settings: 25 M
Saccharomyces cerevisiae [13] = assay: Effect on YKL071W gene expression in delta snq2, delta pdr5 and delta erg6 knock out yeast YRP1 bearing cdc28-4 mutant allele assessed as change in mRNA level at 25 µM after 2 hrs by high-density oligonucleotide array
Saccharomyces cerevisiae [14] = assay: Effect on YNR009w gene expression in delta snq2, delta pdr5 and delta erg6 knock out yeast YRP1 assessed as change in mRNA level at 25 µM after 2 hrs by high-density oligonucleotide array; procedure, shortened: as §1
Saccharomyces cerevisiae [15] = assay: Effect on YLR311C gene expression in delta snq2, delta pdr5 and delta erg6 knock out yeast YRP1 bearing cdc28-4 mutant allele assessed as change in mRNA level at 25 µM after 2 hrs by high-density oligonucleotide array; settings: 25 M
Saccharomyces cerevisiae [16] = assay: Effect on YOR248W gene expression in delta snq2, delta pdr5 and delta erg6 knock out yeast YRP1 bearing cdc28-4 mutant allele assessed as change in mRNA level at 25 µM after 2 hrs by high-density oligonucleotide array; settings: 25 M
Saccharomyces cerevisiae [17] = assay: Effect on HTA2 gene expression in delta snq2, delta pdr5 and delta erg6 knock out yeast YRP1 bearing cdc28-4 mutant allele assessed as change in mRNA level at 25 µM after 2 hrs by high-density oligonucleotide array
Saccharomyces cerevisiae [18] = assay: Upregulation of YER150w gene expression in delta snq2, delta pdr5 and delta erg6 knock out yeast YRP1 at 25 µM after 2 hrs by high-density oligonucleotide array; settings: 25 M; procedure, shortened: as §2
Saccharomyces cerevisiae [19] = assay: Effect on YGL179C gene expression in delta snq2, delta pdr5 and delta erg6 knock out yeast YRP1 assessed as change in mRNA level at 25 µM after 2 hrs by high-density oligonucleotide array; settings: 25 M; procedure, shortened: as §1
Saccharomyces cerevisiae [20] = assay: Growth inhibition of delta snq2, delta pdr5 and delta erg6 knock out yeast YRP1 assessed as induction of uniform arrest morphology
Saccharomyces cerevisiae [21] = assay: Effect on YBR214w gene expression in delta snq2, delta pdr5 and delta erg6 knock out yeast YRP1 assessed as change in mRNA level at 25 µM after 2 hrs by high-density oligonucleotide array; procedure, shortened: as §1
Saccharomyces cerevisiae [22] = assay: Downregulation of HTA2 mRNA expression in delta snq2, delta pdr5 and delta erg6 knock out yeast YRP1 at 25 µM after 2 hrs by high-density oligonucleotide array; procedure, shortened: as §1
Saccharomyces cerevisiae [23] = assay: Downregulation of HTB2 mRNA expression in delta snq2, delta pdr5 and delta erg6 knock out yeast YRP1 at 25 µM after 2 hrs by high-density oligonucleotide array; settings: 25 M; procedure, shortened: as §1
Saccharomyces cerevisiae [24] = assay: Down regulation of CLB2 mRNA expression in delta snq2, delta pdr5 and delta erg6 knock out yeast YRP1 assessed as change in mRNA level at 25 µM after 2 hrs by high-density oligonucleotide array; procedure, shortened: as §1
Saccharomyces cerevisiae [25] = assay: Induction of YAL061W gene expression in delta snq2, delta pdr5 and delta erg6 knock out yeast YRP1 at 25 µM after 2 hrs by high-density oligonucleotide array; settings: 25 M; procedure, shortened: as §2
Saccharomyces cerevisiae [26] = assay: Upregulation of SSE2 gene expression in delta snq2, delta pdr5 and delta erg6 knock out yeast YRP1 at 25 µM after 2 hrs by high-density oligonucleotide array; settings: 25 M; procedure, shortened: as §2
Saccharomyces cerevisiae [27] = assay: Upregulation of HSP104 gene expression in delta snq2, delta pdr5 and delta erg6 knock out yeast YRP1 at 25 µM after 2 hrs by high-density oligonucleotide array; settings: 25 M; procedure, shortened: as §2
Saccharomyces cerevisiae [28] = assay: Upregulation of HSP30 gene expression in delta snq2, delta pdr5 and delta erg6 knock out yeast YRP1 at 25 µM after 2 hrs by high-density oligonucleotide array; settings: 25 M; procedure, shortened: as §2
Saccharomyces cerevisiae [29] = assay: Upregulation of HSP82 gene expression in delta snq2, delta pdr5 and delta erg6 knock out yeast YRP1 at 25 µM after 2 hrs by high-density oligonucleotide array; procedure, shortened: as §2
Saccharomyces cerevisiae [30] = assay: Upregulation of PDR10 gene expression in delta snq2, delta pdr5 and delta erg6 knock out yeast YRP1 at 25 µM after 2 hrs by high-density oligonucleotide array; settings: 25 M; procedure, shortened: as §2

| SMILES | Activity (Saccharomyces cerevisiae [1]) | Activity (Saccharomyces cerevisiae [2]) | Activity (Saccharomyces cerevisiae [3]) | Activity (Saccharomyces cerevisiae [4]) | Activity (Saccharomyces cerevisiae [5]) | Activity (Saccharomyces cerevisiae [6]) | Activity (Saccharomyces cerevisiae [7]) | Activity (Saccharomyces cerevisiae [8]) | Activity (Saccharomyces cerevisiae [9]) | Activity (Saccharomyces cerevisiae [10]) | Activity (Saccharomyces cerevisiae [11]) | Activity (Saccharomyces cerevisiae [12]) | Activity (Saccharomyces cerevisiae [13]) | Activity (Saccharomyces cerevisiae [14]) | Activity (Saccharomyces cerevisiae [15]) | Activity (Saccharomyces cerevisiae [16]) | Activity (Saccharomyces cerevisiae [17]) | Activity (Saccharomyces cerevisiae [18]) | Activity (Saccharomyces cerevisiae [19]) | Activity (Saccharomyces cerevisiae [20]) | other results |
| --- | --- | --- | --- | --- | --- | --- | --- | --- | --- | --- | --- | --- | --- | --- | --- | --- | --- | --- | --- | --- | --- |
| CC(C)n1cnc2/c(=N/c3cccc(Cl)c3)nc(NCCO)[nH]c21 | Active | Active | Active | Active | Active | Active | Active | Active | Active | Active | Active | Active | Active | Active | Active | Active | Active | Active | Active | inactive | Activity (Saccharomyces cerevisiae [21]): Active; Activity (Saccharomyces cerevisiae [22]): Active; Activity (Saccharomyces cerevisiae [23]): Active; Activity (Saccharomyces cerevisiae [24]): Active; Activity (Saccharomyces cerevisiae [25]): Active; Activity (Saccharomyces cerevisiae [26]): Active; Activity (Saccharomyces cerevisiae [27]): Active; Activity (Saccharomyces cerevisiae [28]): Active; Activity (Saccharomyces cerevisiae [29]): Active; Activity (Saccharomyces cerevisiae [30]): Active |
| CN1CC[C@H](c2c(O)cc(O)c3c(=O)cc(-c4ccccc4Cl)oc23)[C@H](O)C1 [ALVOCIDIB] | Active | Active | Active | Active | Active | Active | Active | Active | Active | Active | Active | Active | Active | Active | Active | Active | Active | Active | Active | inactive | Activity (Saccharomyces cerevisiae [21]): Active; Activity (Saccharomyces cerevisiae [22]): Active; Activity (Saccharomyces cerevisiae [23]): Active; Activity (Saccharomyces cerevisiae [24]): Active; Activity (Saccharomyces cerevisiae [25]): Active; Activity (Saccharomyces cerevisiae [26]): Active; Activity (Saccharomyces cerevisiae [27]): Active; Activity (Saccharomyces cerevisiae [28]): Active; Activity (Saccharomyces cerevisiae [29]): Active; Activity (Saccharomyces cerevisiae [30]): Active |
